# Experimental data: ChEMBL document CHEMBL1141876, “Quinols as novel therapeutic agents. 2.(1) 4-(1-Arylsulfonylindol-2-yl)-4-hydroxycyclohexa-2,5-dien-1-ones and related agents as potent and selective antitumor agents” (2005)
# How the values were obtained:
# Assay type in all cases: functional
# [1] = system: Panel NCI-60 (60 carcinoma cell lines); test: Mean in vitro GI50 value against 60 human cancer cell line was determined
# HCT-116 = test: Mean in vitro LC50 value against human HCT116 cell line was determined; details: read-out: LC50 (the source's name)
# In short: (§1)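 NCI 60-cell-line screen. Cells seeded at densities suited to each line's growth and left drug-free for 24 h. Agents then added at five 10-fold dilutions, top concentration 100 μM, for 48 h. Cellular protein measured by sulforhodamine B colorimetry. LC50 read from these curves; for line 1 it is averaged across the 60 lines.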
# RXF 393 = test: Mean in vitro LC50 value against human RXF 393 cell line was determined; details: read-out: LC50 (the source's name); in short: as §1
# [2] = system: Panel NCI-60 (60 carcinoma cell lines); test: Mean in vitro LC50 value against 60 human cancer cell line was determined; details: read-out: LC50 (the source's name); in short: as §1
# U-251 = test: Mean in vitro LC50 value against human U251 cell line was determined; details: read-out: LC50 (the source's name); in short: as §1
# UO-31 = test: Mean in vitro LC50 value against human UO-31 cell line was determined; details: read-out: LC50 (the source's name); in short: as §1
# CAKI-1 = test: Mean in vitro LC50 value against human CAKI-1 cell line was determined; details: read-out: LC50 (the source's name); in short: as §1
# LOX IMVI = test: Mean in vitro LC50 value against human LOX IMVI cell line was determined; details: read-out: LC50 (the source's name); in short: as §1
# ACHN = test: Mean in vitro LC50 value against human ACHN cell line was determined; details: read-out: LC50 (the source's name); in short: as §1
# UACC-62 = test: Mean in vitro LC50 value against human UACC-62 cell line was determined; details: read-out: LC50 (the source's name); in short: as §1
compound,measurement,setting,value
O=C1C=CC(O)(c2nc3ccccc3s2)C=C1,GI50,[1],230 nM
same,CC50,HCT-116,430 nM
same,CC50,RXF 393,580 nM
same,CC50,[2],3390 nM
CC(C)c1cc(C(C)C)c(S(=O)(=O)n2c(C3(O)C=CC(=O)C=C3)cc3ccccc32)c(C(C)C)c1,GI50,[1],430 nM
same,CC50,HCT-116,550 nM
same,CC50,RXF 393,780 nM
same,CC50,[2],11200 nM
O=C1C=CC(O)(c2cc3ccccc3[nH]2)C=C1,GI50,[1],1380 nM
same,CC50,HCT-116,5130 nM
same,CC50,RXF 393,3390 nM
same,CC50,[2],24000 nM
O=C1C=CC(O)(c2cc3ccccc3n2S(=O)(=O)c2ccc3ccccc3c2)C=C1,GI50,[1],190 nM
same,CC50,U-251,510 nM
same,CC50,HCT-116,370 nM
same,CC50,[2],5620 nM
O=C1C=CC(O)(c2cc3ccccc3n2S(=O)(=O)c2ccc(F)cc2)C=C1,GI50,[1],230 nM
same,CC50,UO-31,630 nM
same,CC50,HCT-116,360 nM
same,CC50,[2],7760 nM
O=C1C=CC(O)(c2cc3ccccc3n2S(=O)(=O)c2ccccc2)C=C1,GI50,[1],39 nM
same,CC50,CAKI-1,53 nM
same,CC50,[2],2950 nM
Cc1ccc(S(=O)(=O)n2c(C3(O)C=CC(=O)C=C3)cc3ccccc32)cc1,GI50,[1],110 nM
same,CC50,HCT-116,48 nM
same,CC50,LOX IMVI,230 nM
same,CC50,[2],7240 nM
COc1ccc2c(c1)cc(C1(O)C=CC(=O)C=C1)n2S(=O)(=O)c1ccccc1,GI50,[1],130 nM
same,CC50,ACHN,450 nM
same,CC50,LOX IMVI,470 nM
same,CC50,[2],6170 nM
O=C1C=CC(O)(c2nc3ccccc3[nH]2)C=C1,GI50,[1],870 nM
same,CC50,HCT-116,1860 nM
same,CC50,UACC-62,1410 nM
same,CC50,[2],13200 nM
COc1ccc(S(=O)(=O)n2c(C3(O)C=CC(=O)C=C3)cc3ccccc32)cc1,GI50,[1],160 nM
same,CC50,HCT-116,110 nM
same,CC50,LOX IMVI,380 nM
same,CC50,[2],6310 nM
O=C1C=CC(O)(c2cc3ccccc3n2S(=O)(=O)c2ccccc2)c2ccccc21 (stereo not given),GI50,[1],450 nM
same,CC50,HCT-116,790 nM
same,CC50,LOX IMVI,780 nM
same,CC50,[2],7760 nM
O=C1C=CC(O)(c2cc3ccc(F)cc3n2S(=O)(=O)c2ccccc2)C=C1,GI50,[1],16 nM
same,CC50,ACHN,20 nM
same,CC50,HCT-116,< 10 nM
same,CC50,[2],2240 nM
Cc1ccc(S(=O)(=O)n2c(C3(O)C=CC(=O)c4ccccc43)cc3ccccc32)cc1 (stereo not given),GI50,[1],390 nM
same,CC50,HCT-116,450 nM
same,CC50,LOX IMVI,720 nM
same,CC50,[2],5620 nM
O=C1C=CC(O)(c2cc3cc(F)ccc3n2S(=O)(=O)c2ccccc2)C=C1,GI50,[1],66 nM
same,CC50,HCT-116,50 nM
same,CC50,LOX IMVI,63 nM
same,CC50,[2],3230 nM
